# Measured values pooled from the literature.
# Each line is one published result; the experiments were not run side by side.
Structure (SMILES),target or system,assay,setting,endpoint,value
O=C(Nc1ccc(Cl)cc1)Nc1cccc(-c2cn(Cc3ccc(Br)cc3)nn2)c1,A549,"cell growth or viability, CCK-8","50 µM, 72 h",viability,123%
N#C[Se]Cc1cc(=O)oc2cc(O)ccc12,A549,"cell growth or viability, SRB",,GI50,28 µM
CCOc1ccc(Nc2c3c(nc4ccccc24)CCC3)cc1,Leishmania donovani,parasite growth,"8 µM, intracellular, amastigote",inhibition,69%
O=c1cc(CSc2ccc(N=Cc3ccccc3)cc2)occ1O,,"ABTS scavenging, absorbance",,IC50,0.04 µM
Cc1cc(=O)oc2cc(OCCCC[Se]C#N)ccc12,A549,"cell growth or viability, SRB",,GI50,0.78 µM
c1ccc(Oc2ccc(Nc3c4c(nc5ccccc35)CCC4)cc2)cc1,Leishmania donovani,parasite growth,"33.33 µM, promastigote",inhibition,91%
O=c1cc(CSc2ccc(N=Cc3ccccc3[N+](=O)[O-])cc2)occ1O,,"ABTS scavenging, absorbance",,IC50,42.6 µM
N.N.[Cl][Pt][Cl],MEG-01,"cell growth or viability, ATP luminescence","10 µM, 72 h",inhibition,92%
O=c1cc(CSc2ccc(N=Cc3ccc(O)cc3)cc2)occ1O,,"ABTS scavenging, absorbance",,IC50,20.3 µM
CC[C@H](C)[C@H](NC(=O)[C@H](CCCNC(=N)N)NC(=O)[C@H](CC(C)C)NC(=O)[C@@H](N)CCCNC(=N)N)C(=O)N[C@@H](CCC(N)=O)C(=O)N[C@@H](CCCNC(=N)N)C(=O)N[C@@H](CCCNC(=N)N)C(=O)N[C@@H](CCCNC(=N)N)C(=O)N[C@@H](Cc1ccccc1)C(=O)N[C@@H](CCCNC(=N)N)C(=O)N[C@@H](CCCCN)C(=O)N[C@@H](CCCCN)C(=O)NCC(N)=O,A549,"cell growth or viability, MTT",24 h,IC50,> 500 µM
O=c1cc(CSc2ccc(N=Cc3ccccc3F)cc2)occ1O,,"ABTS scavenging, absorbance",,IC50,0.03 µM
CC[C@H](C)[C@H](NC(=O)[C@H](CCCNC(=N)N)NC(=O)[C@H](CCCNC(=N)N)NC(=O)[C@H](CCSC)NC(=O)[C@H](CCCNC(=N)N)NC(=O)[C@H](CCCNC(=N)N)NC(=O)[C@H](CCCNC(=N)N)NC(=O)[C@H](CC(C)C)NC(=O)[C@H](CCCNC(=N)N)NC(=O)CNC(=O)[C@H](Cc1c[nH]c2ccccc12)NC(=O)[C@@H](N)CCSC)C(=O)N[C@@H](CCCCN)C(N)=O,A549,"cell growth or viability, MTT",24 h,IC50,> 500 µM
